According to ChEMBL document CHEMBL1129929, “Analogues of methotrexate in rheumatoid arthritis. 1. Effects of 10-deazaaminopterin analogues on type II collagen-induced arthritis in mice” (J Med Chem, 1997):
One block for each molecule: values may come before it.

Experiments:
[1] = Concentration required to inhibit the growth of chang liver cells; assay type: functional; details: Homo sapiens
L1210 = test: Concentration required to inhibit the growth of L1210 cells; assay type: functional, cell-based; details: Mus musculus
Mus musculus [2] = test: Incidence of disease(mouse type II collagen arthritis) was scored as the percentage of animals within each experimental group that exhibited joint or limb inflammation on day 30 at intraperitoneal of dose 18 mg/kg; assay type: functional
Method in brief: (§1)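 DBA/1 mice were immunized with bovine type II collagen (modified Courtenay method), with a collagen booster on day 21. Compounds were given ip starting 2 days before the first collagen challenge and every 2 days thereafter. Incidence was the percentage of animals per group with joint or limb inflammation, scored on days 23, 30, 37 and 44.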

Mus musculus [3] = test: Incidence of disease(mouse type II collagen arthritis) was scored as the percentage of animals within each experimental group that exhibited joint or limb inflammation on day 37 at intraperitoneal of dose 12 mg/kg; assay type: functional; method in brief: as §1
Mus musculus [4] = test: Incidence of disease(mouse type II collagen arthritis) was scored as the percentage of animals within each experimental group that exhibited joint or limb inflammation on day 37 at intraperitoneal of dose 18 mg/kg; assay type: functional; method in brief: as §1
Mus musculus [5] = test: Incidence of disease(mouse type II collagen arthritis) was scored as the percentage of animals within each experimental group that exhibited joint or limb inflammation on day 23 at intraperitoneal dose of 18 mg/kg; assay type: functional; method in brief: as §1
Mus musculus [6] = test: Incidence of disease(mouse type II collagen arthritis) was scored as the percentage of animals within each experimental group that exhibited joint or limb inflammation on day 23 at intraperitoneal of dose 12 mg/kg; assay type: functional; method in brief: as §1
Mus musculus [7] = test: Incidence of disease(mouse type II collagen arthritis) was scored as the percentage of animals within each experimental group that exhibited joint or limb inflammation on day 30 at intraperitoneal of dose 12 mg/kg; assay type: functional; method in brief: as §1
Mus musculus [8] = test: Tested for antiinflammatory activity on mouse type II collagen arthritis as Paw swelling* of all animals in each group on day 44 at intraperitoneal dose of 12 mg/kg; assay type: functional
Method in brief: (§2)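 DBA/1 mice immunized with bovine type II collagen (Courtenay method, modified), antigen booster at day 21. Compounds given ip from 2 days before the first collagen challenge, then every 2 days. Hind paw dimensions (mm) measured for both limbs of all animals, expressed as mean ± SD. Eight mice per dose; untreated controls pooled from four experiments (48 animals).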

Mus musculus [9] = test: Tested for antiinflammatory activity on mouse type II collagen arthritis as Paw swelling* of all animals in each group on day 44 at intraperitoneal dose of 18 mg/kg; assay type: functional; method in brief: as §2
Mus musculus [10] = test: Tested for antiinflammatory activity on mouse type II collagen arthritis as Paw swelling* of all animals in each group on day 30 at intraperitoneal dose of 12 mg/kg; assay type: functional; method in brief: as §2
Mus musculus [11] = test: Tested for antiinflammatory activity on mouse type II collagen arthritis as Paw swelling* of all animals in each group on day 23 at intraperitoneal dose of 12 mg/kg; assay type: functional; method in brief: as §2
Mus musculus [12] = test: Tested for antiinflammatory activity on mouse type II collagen arthritis as Paw swelling* of all animals in each group on day 23 at intraperitoneal dose of 18 mg/kg; assay type: functional; method in brief: as §2
Mus musculus [13] = test: Incidence of disease(mouse type II collagen arthritis) was scored as the percentage of animals within each experimental group that exhibited joint or limb inflammation on day 44 at intraperitoneal of dose 12 mg/kg; assay type: functional; method in brief: as §1
Mus musculus [14] = test: Incidence of disease(mouse type II collagen arthritis) was scored as the percentage of animals within each experimental group that exhibited joint or limb inflammation on day 44 at intraperitoneal of dose 18 mg/kg; assay type: functional; method in brief: as §1
Mus musculus [15] = test: Tested for antiinflammatory activity on mouse type II collagen arthritis as Paw swelling* of all animals in each group on day 37 at intraperitoneal dose of 12 mg/kg; assay type: functional; method in brief: as §2
Mus musculus [16] = test: Tested for antiinflammatory activity on mouse type II collagen arthritis as Paw swelling* of all animals in each group on day 37 at intraperitoneal dose of 18 mg/kg; assay type: functional; method in brief: as §2
Mus musculus [17] = test: Tested for antiinflammatory activity on mouse type II collagen arthritis as Paw swelling* of all animals in each group on day 30 at intraperitoneal dose of 18 mg/kg; assay type: functional; method in brief: as §2
Mus musculus [18] = test: Incidence of disease(mouse type II collagen arthritis) was scored as the percentage of animals within each experimental group that exhibited joint or limb inflammation on day 30 at intraperitoneal of dose 2.5 mg/kg; assay type: functional; method in brief: as §1
Mus musculus [19] = test: Incidence of disease(mouse type II collagen arthritis) was scored as the percentage of animals within each experimental group that exhibited joint or limb inflammation on day 30 at intraperitoneal of dose 5 mg/kg; assay type: functional; method in brief: as §1
Mus musculus [20] = test: Incidence of disease(mouse type II collagen arthritis) was scored as the percentage of animals within each experimental group that exhibited joint or limb inflammation on day 37 at intraperitoneal of dose 1.25 mg/kg; assay type: functional; method in brief: as §1
Mus musculus [21] = test: Incidence of disease(mouse type II collagen arthritis) was scored as the percentage of animals within each experimental group that exhibited joint or limb inflammation on day 23 at intraperitoneal dose of 1.25 mg/kg; assay type: functional; method in brief: as §1
Mus musculus [22] = test: Incidence of disease(mouse type II collagen arthritis) was scored as the percentage of animals within each experimental group that exhibited joint or limb inflammation on day 23 at intraperitoneal dose of 5 mg/kg; assay type: functional; method in brief: as §1
Mus musculus [23] = test: Incidence of disease(mouse type II collagen arthritis) was scored as the percentage of animals within each experimental group that exhibited joint or limb inflammation on day 30 at intraperitoneal of dose 1.25 mg/kg; assay type: functional; method in brief: as §1
Mus musculus [24] = test: Tested for antiinflammatory activity on mouse type II collagen arthritis as Paw swelling* of all animals in each group on day 23 at intraperitoneal dose of 1.25 mg/kg; assay type: functional; method in brief: as §2
Mus musculus [25] = test: Tested for antiinflammatory activity on mouse type II collagen arthritis as Paw swelling* of all animals in each group on day 44 at intraperitoneal dose of 5 mg/kg; assay type: functional; method in brief: as §2
Mus musculus [26] = test: Tested for antiinflammatory activity on mouse type II collagen arthritis as Paw swelling* of all animals in each group on day 30 at intraperitoneal dose of 1.25 mg/kg; assay type: functional; method in brief: as §2
Mus musculus [27] = test: Tested for antiinflammatory activity on mouse type II collagen arthritis as Paw swelling* of all animals in each group on day 23 at intraperitoneal dose of 2.25 mg/kg; assay type: functional; method in brief: as §2
Mus musculus [28] = test: Tested for antiinflammatory activity on mouse type II collagen arthritis as Paw swelling* of all animals in each group on day 23 at intraperitoneal dose of 5 mg/kg; assay type: functional; method in brief: as §2
Mus musculus [29] = test: Incidence of disease(mouse type II collagen arthritis) was scored as the percentage of animals within each experimental group that exhibited joint or limb inflammation on day 37 at intraperitoneal of dose 2.5 mg/kg; assay type: functional; method in brief: as §1
Mus musculus [30] = test: Incidence of disease(mouse type II collagen arthritis) was scored as the percentage of animals within each experimental group that exhibited joint or limb inflammation on day 37 at intraperitoneal of dose 5 mg/kg; assay type: functional; method in brief: as §1
Mus musculus [31] = test: Incidence of disease(mouse type II collagen arthritis) was scored as the percentage of animals within each experimental group that exhibited joint or limb inflammation on day 44 at intraperitoneal of dose 1.25 mg/kg; assay type: functional; method in brief: as §1
Mus musculus [32] = test: Incidence of disease(mouse type II collagen arthritis) was scored as the percentage of animals within each experimental group that exhibited joint or limb inflammation on day 44 at intraperitoneal of dose 5 mg/kg; assay type: functional; method in brief: as §1
Mus musculus [33] = test: Tested for antiinflammatory activity on mouse type II collagen arthritis as Paw swelling* of all animals in each group onn day 44 at intraperitoneal dose of 2.25 mg/kg; assay type: functional; method in brief: as §2
Mus musculus [34] = test: Tested for antiinflammatory activity on mouse type II collagen arthritis as Paw swelling* of all animals in each group on day 30 at intraperitoneal dose of 2.25 mg/kg; assay type: functional; method in brief: as §2
Mus musculus [35] = test: Tested for antiinflammatory activity on mouse type II collagen arthritis as Paw swelling* of all animals in each group on day 30 at intraperitoneal dose of 5 mg/kg; assay type: functional; method in brief: as §2
Mus musculus [36] = test: Tested for antiinflammatory activity on mouse type II collagen arthritis as Paw swelling* of all animals in each group on day 37 at intraperitoneal dose of 2.25 mg/kg; assay type: functional; method in brief: as §2
Mus musculus [37] = test: Tested for antiinflammatory activity on mouse type II collagen arthritis as Paw swelling* of all animals in each group on day 37 at intraperitoneal dose of 5 mg/kg; assay type: functional; method in brief: as §2
Mus musculus [38] = test: Incidence of disease(mouse type II collagen arthritis) was scored as the percentage of animals within each experimental group that exhibited joint or limb inflammation on day 23 at intraperitoneal dose of 2.5 mg/kg; assay type: functional; method in brief: as §1
Mus musculus [39] = test: Incidence of disease(mouse type II collagen arthritis) was scored as the percentage of animals within each experimental group that exhibited joint or limb inflammation on day 44 at intraperitoneal of dose 2.5 mg/kg; assay type: functional; method in brief: as §1

IC50 (L1210): 8.1 nM
Structure (SMILES): Nc1nc(N)c2nc(CCc3ccc(C(=O)NC(CCC(=O)O)C(=O)O)s3)cnc2n1 (stereo not given)
IC50 [1]: 3.1 nM
Animals (Mus musculus [2]): 0%
Animals (Mus musculus [3]): 50%
Animals (Mus musculus [4]): 38%
Animals (Mus musculus [5]): 0%
Animals (Mus musculus [6]): 0%
Animals (Mus musculus [7]): 0%
Paw swelling (Mus musculus [8]): 2.58 mm
Paw swelling (Mus musculus [9]): 2.38 mm
Paw swelling (Mus musculus [10]): 2.15 mm
Paw swelling (Mus musculus [11]): 2.15 mm
Paw swelling (Mus musculus [12]): 2.14 mm
Animals (Mus musculus [13]): 50%
Animals (Mus musculus [14]): 25%
Paw swelling (Mus musculus [15]): 2.28 mm
Paw swelling (Mus musculus [16]): 2.26 mm
Paw swelling (Mus musculus [17]): 2.16 mm

IC50 (L1210): 268 nM
Structure (SMILES): CCC(Cc1cnc2nc(N)nc(N)c2n1)c1ccc(C(=O)NC(CCC(=O)O)C(=O)O)cn1 (stereo not given)
IC50 [1]: 35 nM
Animals (Mus musculus [18]): 25%
Animals (Mus musculus [19]): 63%
Animals (Mus musculus [20]): 75%
Animals (Mus musculus [3]): 88%
Animals (Mus musculus [21]): 12%
Animals (Mus musculus [22]): 12%
Animals (Mus musculus [6]): 12%
Animals (Mus musculus [23]): 38%
Animals (Mus musculus [7]): 25%
Paw swelling (Mus musculus [24]): 2.17 mm
Paw swelling (Mus musculus [8]): 2.86 mm
Paw swelling (Mus musculus [25]): 3.09 mm
Paw swelling (Mus musculus [26]): 2.24 mm
Paw swelling (Mus musculus [10]): 2.2 mm
Paw swelling (Mus musculus [27]): 2.15 mm
Paw swelling (Mus musculus [28]): 2.15 mm
Paw swelling (Mus musculus [11]): 2.21 mm
Animals (Mus musculus [29]): 75%
Animals (Mus musculus [30]): 75%
Animals (Mus musculus [31]): 100%
Animals (Mus musculus [13]): 100%
Animals (Mus musculus [32]): 88%
Paw swelling (Mus musculus [33]): 2.75 mm
Paw swelling (Mus musculus [34]): 2.18 mm
Paw swelling (Mus musculus [35]): 2.32 mm
Paw swelling (Mus musculus [15]): 2.59 mm
Paw swelling (Mus musculus [36]): 2.75 mm
Paw swelling (Mus musculus [37]): 2.56 mm
Animals (Mus musculus [38]): 0%
Animals (Mus musculus [39]): 75%
